In ChEMBL document CHEMBL1157725 (Bioorg Med Chem, 2010):

Legend:
MCF7 = assay: Antiproliferative activity against human MCF7 cells after 24 hrs by SRB assay; type: functional, cell-based; conditions: MCF7, 24 h
Summary of the method: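 MCF-7 cells are grown for 24 h with or without drug, then for a further 48 h. Total cell protein is measured by sulforhodamine B staining, and the IC₅₀ is derived from it.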

[1] = Inhibition of tubulin polymerization by turbidimetry
Summary of the method: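 Tubulin at 10 µM (1.0 mg/mL). Polymerization followed turbidimetrically at 350 nm in temperature-controlled spectrophotometers.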

[2] = Inhibition of tubulin in rat A10 cells assessed as induction of cellular microtubule disassembly after 18 hrs by indirect immunofluorescence technique; type: cell-based; conditions: A10, 18 h
Summary of the method: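 A-10 cells plated on glass coverslips and treated with compound at varying concentrations for 18 h. After fixation, microtubules immunostained with a β-tubulin antibody (indirect immunofluorescence) and nuclei stained with DAPI. Read by fluorescence microscopy. Percentage of cellular microtubule loss estimated visually across the concentration range.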

IC50 (MCF7): > 2.5 µM | IC50 [1]: > 40 µM | EC50 [2]: > 15 µM
SMILES: COc1ccc(C(=O)/C=C/c2cc(OC)c(OC)c(OC)c2)cc1B(O)O
